Drawing on PMC9933479 (ACS Omega, 2023), this text covers inhibition and IC50 for five compounds.

Holding throughout (test): MTT assay, cytotoxicity/growth inhibition
In one assay the test system is MCF-7 (breast carcinoma). The class given is cell-based. The following applies: Homo sapiens; for inhibition at 20 µM: MCF7, 48 h, read-out: Cytotoxic Activity (% Growth Inhibition); for IC50: MCF7. A digest of the protocol: (§1)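 Cells were grown in RPMI (A549, HCT-116, PC-3) or DMEM (MCF-7) with 10% FBS at 37 °C and 5% CO2. Seeding per well was […] and PC-3 8 × 10^4 cells. […] MTT 250 μg/mL, 4 h; DMSO; A570; triplicate; mean ± SE.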

Assay [1] deals with HCT-116 (colon carcinoma). Format: cell-based. The note with it: Homo sapiens; for inhibition at 20 µM: HCT-116, 48 h, read-out: Cytotoxic Activity (% Growth Inhibition); for IC50: HCT-116. In outline:
as §1

Another assay concerns A549 (lung carcinoma). The class given is cell-based, human. The following applies: Homo sapiens; for inhibition at 20 µM: A549, 48 h; for IC50: A549. A digest of the protocol: as §1
Assay [2] deals with PC-3 (prostate carcinoma). Format: cell-based. The following applies: Homo sapiens; for inhibition at 20 µM: 48 h, read-out: Cytotoxic Activity (% Growth Inhibition). In outline:
as §1

Where [3] appears, read: read-out: Cytotoxic Activity (% Growth Inhibition), A549, 20 μM concentration, MTT, 48 h.

Like-named read-outs stand apart in the source and are kept apart here.

A word on the IC50: it is the point on the concentration scale where inhibition reaches its midpoint. Higher therefore signals lower potency.

As for `C[C@@]12COC(c3ccccc3)O[C@@H]1CC[C@]1(C)C2CC=C(COC(=O)c2ccccc2C(F)(F)F)[C@H]1/C=C/C1=CCOC1=O` (stereo partly drawn) [Compound 8n, ((4aR,6aR,7S,10bR)-6a,10b-Dimethyl-7-((E)-2-(2-oxo-2,5-dihydrofuran-3-yl)vinyl)-3-phenyl-4a,5,6,6a,7,10,10a,10b-octahydro-1H-naphtho[2,1-d][1,3]dioxin-8-yl)methyl 2-(Trifluoromethyl)benzoate], the inhibition at 20 µM in the assay on MCF-7 (breast carcinoma) amounted to 55 ± 0.69%; in assay [1] it was 31.3 ± 0.89%; with A549 (lung carcinoma) (setting [3]) it was 18 ± 1.4%; in assay [2], 55 ± 0.56%.
With `C[C@@]12COC(c3ccccc3)O[C@@H]1CC[C@]1(C)C2CC=C(COC(=O)Cc2ccccc2)[C@H]1/C=C/C1=CCOC1=O` (stereo partly drawn) [Compound 8o, ((4aR,6aR,7S,10bR)-6a,10b-Dimethyl-7-((E)-2-(2-oxo-2,5-dihydrofuran-3-yl)vinyl)-3-phenyl-4a,5,6,6a,7,10,10a,10b-octahydro-1H-naphtho[2,1-d][1,3]dioxin-8-yl)methyl 2-Phenylacetate], the inhibition at 20 µM in the assay on MCF-7 (breast carcinoma) stood at 32.09 ± 0.08%; in assay [1], 24.97 ± 0.16%; in the assay with A549 (lung carcinoma) (read-out: Cytotoxic Activity (% Growth Inhibition)) it was 20.13 ± 0.02%; in assay [2], 0%.
With `C[C@@]12COC(c3ccccc3)O[C@@H]1CC[C@]1(C)C2CC=C(COC(=O)Cc2ccc(F)cc2)[C@H]1/C=C/C1=CCOC1=O` (stereo partly drawn) [Compound 8p, ((4aR,6aR,7S,10bR)-6a,10b-Dimethyl-7-((E)-2-(2-oxo-2,5-dihydrofuran-3-yl)vinyl)-3-phenyl-4a,5,6,6a,7,10,10a,10b-octahydro-1H-naphtho[2,1-d][1,3]dioxin-8-yl)methyl 2-(4-Fluorophenyl)acetate], the half-inhibitory concentration (IC50) with MCF-7 (breast carcinoma) was greater than 20 µM; in assay [1], greater than 20 µM; in the assay on A549 (lung carcinoma), greater than 20 µM; in assay [2], 8 µM. The inhibition at 20 µM was found to be 0% in the assay with MCF-7 (breast carcinoma), 20.6 ± 0.95% in assay [1], 17 ± 1.7% in the assay on A549 (lung carcinoma) (setting [3]) and 77 ± 0.86% in assay [2].
Turning to `C[C@@]12COC(c3ccccc3)O[C@@H]1CC[C@]1(C)C2CC=C(COC(=O)Cc2ccc(Cl)cc2)[C@H]1/C=C/C1=CCOC1=O` (stereo partly drawn) [Compound 8q, ((4aR,6aR,7S,10bR)-6a,10b-Dimethyl-7-((E)-2-(2-oxo-2,5-dihydrofuran-3-yl)vinyl)-3-phenyl-4a,5,6,6a,7,10,10a,10b-octahydro-1H-naphtho[2,1-d][1,3]dioxin-8-yl)methyl 2-(4-Chlorophenyl)acetate], the inhibition at 20 µM was found to be 46 ± 0.72% with MCF-7 (breast carcinoma), 36.1 ± 0.96% in assay [1], 11 ± 1% in the assay with A549 (lung carcinoma) (setting [3]) and 39 ± 0.82% in assay [2].
In the case of `C[C@@]12COC(c3ccccc3)O[C@@H]1CC[C@]1(C)C2CC=C(COC(=O)Cc2ccc(I)cc2)[C@H]1/C=C/C1=CCOC1=O` (stereo partly drawn) [Compound 8r, ((4aR,6aR,7S,10bR)-6a,10b-Dimethyl-7-((E)-2-(2-oxo-2,5-dihydrofuran-3-yl)vinyl)-3-phenyl-4a,5,6,6a,7,10,10a,10b-octahydro-1H-naphtho[2,1-d][1,3]dioxin-8-yl)methyl 2-(4-Iodophenyl)acetate], the IC50 in the assay on MCF-7 (breast carcinoma) was greater than 20 µM; in assay [1], greater than 20 µM; in the assay on A549 (lung carcinoma) it was greater than 20 µM; in assay [2], 5.8 µM. The inhibition at 20 µM in the assay on MCF-7 (breast carcinoma) was 42 ± 0.69%; in assay [1], 22.1 ± 0.58%; in the assay with A549 (lung carcinoma) (setting [3]) it was 2.9 ± 0.69%; in assay [2], 77 ± 0.48%.
